# Source: ChEMBL document CHEMBL1150942, “Anti-AIDS agents. 30. Anti-HIV activity of oleanolic acid, pomolic acid, and structurally related triterpenoids” (J Nat Prod, 1998)
# Key:
# [1] = test system: Human immunodeficiency virus 1; test: Antiviral activity against HIV1 in human H9 cells after 4 days; settings: h9, 96 h
# H9 cells (Homo sapiens) = test: Cytotoxicity against human H9 cells after 4 days
# [2] = Therapeutic index, ratio of IC50 for human H9 cells to EC50 for HIV1 3B; assay type: cell-based; settings: for selectivity ratio: H9 cells (cytotoxicity IC50) and HIV-1 3B (antiviral EC50)
# Summary of the method: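 TI calculated as IC50 (Coulter counts of mock-infected cells after 4 days) divided by EC50 (day-4 supernatant p24 ELISA of infected cells). Both were read from the same 4-day plates.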
# [3] = test system: Human immunodeficiency virus 1; test: Inhibition of HIV-1 replication in acutely infected human H9 cells after 4 days; settings: H9, 96 h
# [4] = Homo sapiens, H9, 96 h, read-out: IC50
Activity [1],EC50 [3] [µg/mL],Compound,IC50 (H9 cells (Homo sapiens); [4]) [µg/mL],selectivity ratio [2],IC50 (H9 cells (Homo sapiens); h9) [µg/mL],Ratio IC50/EC50 ([2]; h9)
Not Active,,C[C@@H]1CC[C@]2(C(=O)O)CC[C@]3(C)C(=CC[C@@H]4[C@@]5(C)[C@H](O)C(=O)[C@H](O)C(C)(C)[C@@H]5CC[C@]43C)[C@@H]2[C@]1(C)O,40,,,
,,CC(C)(CC(=O)O)CC(=O)O[C@H]1CC[C@]2(C)[C@H]3CC=C4[C@@H]5CC(C)(C)CC[C@]5(C(=O)O)CC[C@@]4(C)[C@]3(C)CC[C@H]2C1(C)C,14.2,9.3,,
Not Active,,CC1(C)CC[C@]2(C(=O)O)CC[C@]3(C)C(=CC[C@@H]4[C@@]5(C)CC[C@H](OC(=O)C(C)(C)CC(=O)O)C(C)(C)[C@@H]5CC[C@]43C)[C@@H]2C1,9.7,,,
,1.4,C[C@@H]1CC[C@]2(C(=O)O)CC[C@]3(C)C(=CC[C@@H]4[C@@]5(C)CC[C@H](O)C(C)(C)[C@@H]5CC[C@]43C)[C@@H]2[C@]1(C)O [POMOLIC ACID],23.3,16.6,,
Not Active,,C[C@@H]1CC[C@]2(C(=O)O)CC[C@]3(C)C(=CC[C@@H]4[C@@]5(C)[C@H](O)[C@H](O)[C@H](O)C(C)(C)[C@@H]5CC[C@]43C)[C@@H]2[C@]1(C)O,> 20,,,
,,CC1(C)CC[C@]2(C(=O)O)CC[C@]3(C)C(=CC[C@@H]4[C@@]5(C)CC[C@H](O)C(C)(C)[C@@H]5CC[C@]43C)[C@@H]2C1 [OLEANOLIC_ACID],21.8,,,
,6.1,CC1(C)CC[C@]2(C(=O)O)CC[C@]3(C)C(=CC[C@@H]4[C@@]5(C)CC[C@H](OC(=O)CCC(=O)O)C(C)(C)[C@@H]5CC[C@]43C)[C@@H]2C1 [OLEANOLIC ACID 3-O-SUCCINATE],6.5,1.1,,
,,CC1(C)CC[C@]2(C(=O)O)CC[C@]3(C)C(=CC[C@@H]4[C@@]5(C)CC[C@H](OC(=O)CC6(CC(=O)O)CCCC6)C(C)(C)[C@@H]5CC[C@]43C)[C@@H]2C1,4.7,3.9,,
Not Active,,C[C@@H]1CC[C@]2(C(=O)O)CC[C@]3(C)C(=CC[C@@H]4[C@@]5(C)C[C@@H](O)[C@H](O)C(C)(C)[C@@H]5CC[C@]43C)[C@@H]2[C@]1(C)O [TOMENTIC ACID],15,,,
,,CC1(C)CC[C@]2(C(=O)O)CC[C@]3(C)C(=CC[C@@H]4[C@@]5(C)CC[C@H](OC(=O)CC(C)(C)C(=O)O)C(C)(C)[C@@H]5CC[C@]43C)[C@@H]2C1,11.2,22400,,
,4,C[C@H]1[C@H](C)CC[C@]2(C(=O)O)CC[C@]3(C)C(=CC[C@@H]4[C@@]5(C)C[C@@H](O)[C@H](O)C(C)(C)[C@@H]5CC[C@]43C)[C@H]12 [COROSOLIC ACID],8,2,,
Not Active,,C[C@H]1[C@H](C)CC[C@]2(C(=O)O)CC[C@]3(C)C(=CC[C@@H]4[C@@]5(C)C[C@@H](O)[C@H](O)[C@@](C)(CO)[C@@H]5CC[C@]43C)[C@H]12 [ASIATIC ACID],9,,,
,20,C[C@@H]1CC[C@]2(C(=O)O)CC[C@]3(C)C(=CC[C@@H]4[C@@]5(C)CC(=O)[C@H](O)C(C)(C)[C@@H]5CC[C@]43C)[C@@H]2[C@]1(C)O,40,2,,
,35,C[C@@H]1CC[C@]2(C(=O)O)CC[C@]3(C)C(=CC[C@@H]4[C@@]5(C)[C@H](O)[C@@H](O)[C@@H](O)C(C)(C)[C@@H]5CC[C@]43C)[C@@H]2[C@]1(C)O,> 100,> 2.9,,
,,CC1(C)CC[C@]2(C(=O)O)CC[C@]3(C)C(=CC[C@@H]4[C@@]5(C)CC[C@H](OC(=O)CCCC(=O)O)C(C)(C)[C@@H]5CC[C@]43C)[C@@H]2C1,14.6,2.1,,
,2,C[C@H]1[C@H](C)CC[C@]2(C(=O)O)CC[C@]3(C)C(=CC[C@@H]4[C@@]5(C)CC[C@H](O)C(C)(C)[C@@H]5CC[C@]43C)[C@H]12 [URSOLIC ACID],6.5,3.3,,
,1.1,CC[C@@](C)(CC(=O)O)CC(=O)O[C@H]1CC[C@]2(C)[C@H]3CC=C4[C@@H]5CC(C)(C)CC[C@]5(C(=O)O)CC[C@@]4(C)[C@]3(C)CC[C@H]2C1(C)C,4.4,4.1,,
,,CC1(C)CC[C@]2(C(=O)O)CC[C@]3(C)C(=CC[C@@H]4[C@@]5(C)C[C@@H](O)[C@H](O)[C@@](C)(CO)[C@@H]5CC[C@]43C)[C@@H]2C1 (stereo in doubt; 2) [ARJUNOLIC ACID],,,8,
,0.5,CC1(C)CC[C@]2(C(=O)[O-])CC[C@]3(C)C(=CC[C@@H]4[C@@]5(C)CC[C@H](O)C(C)(C)[C@@H]5CC[C@]43C)[C@@H]2C1.[K+],34.3,,,68.6
,15,CC1(C)CC[C@]2(C(=O)O)CC[C@]3(C)C(=CC[C@@H]4[C@@]5(C)C[C@@H](O)[C@H](O)[C@@](C)(CO)[C@@H]5CC[C@]43C)[C@@H]2C1 (stereo in doubt; 3) [ARJUNOLIC ACID],,,36,
Not Active,,C[C@@H]1CC[C@]2(C(=O)O)CC[C@]3(C)C(=CC[C@@H]4[C@@]5(C)C[C@@H](O)[C@@H](O)C(C)(C)[C@@H]5CC[C@]43C)[C@@H]2[C@]1(C)O [EUSCAPHIC ACID],37.5,,,
Not Active,,CC1(C)CC[C@]2(C(=O)O)CC[C@]3(C)C(=CC[C@@H]4[C@@]5(C)CC[C@H](OC(=O)COCC(=O)O)C(C)(C)[C@@H]5CC[C@]43C)[C@@H]2C1,22.1,,,
,0.11,CC1(C)CC[C@]2(C(=O)O)CC[C@]3(C)C(=CC[C@@H]4[C@@]5(C)CCC(=O)C(C)(C)[C@@H]5CC[C@]43C)[C@@H]2C1 [OLEANONIC ACID],0.8,7.3,,
,8.3,C[C@@H](CC(=O)O)CC(=O)O[C@H]1CC[C@]2(C)[C@H]3CC=C4[C@@H]5CC(C)(C)CC[C@]5(C(=O)O)CC[C@@]4(C)[C@]3(C)CC[C@H]2C1(C)C,27.5,3.3,,

Compound,Activity [1],EC50 [3] [µg/mL],IC50 (H9 cells (Homo sapiens); [4]) [µg/mL],selectivity ratio [2],IC50 (H9 cells (Homo sapiens); h9) [µg/mL],Ratio IC50/EC50 ([2]; h9)
CC1(C)CC[C@]2(C(=O)O)CC[C@]3(CO)C(=CC[C@@H]4[C@@]5(C)CC[C@H](O)C(C)(C)[C@@H]5CC[C@]43C)[C@@H]2C1,,4.4,25,5.7,,
C=C(C)[C@@H]1CC[C@]2(C(=O)O)CC[C@]3(C)[C@H](CC[C@@H]4[C@@]5(C)C[C@@H](O)[C@H](O)C(C)(C)[C@@H]5CC[C@]43C)[C@@H]12 [ALPHITOLIC ACID],,20,4,0.25,,
